These results are taken from the RNAGym collection of RNA variant scans (doi:10.1038/s41586-018-0170-7).

The chains are these.
B1: tRNA (parent)
chain: GUUCCGUUGGCGUAAUGGUAACGCGUCUCCCUCCUAAGGAGAAGACUGCGGGUUCGAGUCCCGUACGGAACG

In the data set the parent is B1. Kind of data set: yeast fitness, log relative to wild type (ln ratio); higher = fitter; tRNA-Arg(CCU), competitive growth, 37 C, 1 M NaCl. The procedure, abridged: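 BY4742 cells without the chromosomal tRNA-Arg(CCU) gene carried a combinatorial variant library on a HIS3 centromeric plasmid, from two independent transformations. After 4 generations in SC-HIS at 30 °C, pools spent ~6.5 generations (~26.5 h) in SC-HIS 1M NaCl at 37 °C, giving three outputs per input, and 125 bp paired-end Illumina reads counted the variants. Fitness is the natural log of each genotype's generations over the wild type's, with generations taken as OD-scaled log2 output/input frequency weighted by inverse variance across replicates.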
Consider G6U A70G C71U, for which the “yeast fitness (ln)” value was -0.153.

With G6A C27U C66A A70U C71U, the “yeast fitness (ln)” value is -0.246.

In the case of G6A C27U A43C C46U, the “yeast fitness (ln)” value was -0.084.

In the case of G6A C46U A69G A70G C71U, the “yeast fitness (ln)” value is -0.146.

On to G6A A43C C66U A69G A70G, for which the “yeast fitness (ln)” value is -0.35.

For G6A A43C C66U A69G A70U, the “yeast fitness (ln)” value is -0.3.

For G6A C27U C46U C66U C71U, the “yeast fitness (ln)” value was -0.0799.

Turning to G6A A70G, the “yeast fitness (ln)” value was -0.194.

As to G6A A70U, the “yeast fitness (ln)” value is -0.0535.

As to G6U A43C C66U A69G A70U C71U, the “yeast fitness (ln)” value is -0.393.

As for G6A C46U C66U A70G C71U, the “yeast fitness (ln)” value is -0.229.

For G6U C27U A43C C46U C66A A69G C71U, the “yeast fitness (ln)” value is -0.439.

For the variant G6U A43C C46U A70U, the “yeast fitness (ln)” value was -0.173.

Take G6U A43C C46U A70G: the “yeast fitness (ln)” value is -0.164.

Consider G6A C46U C66U A69G A70G, for which the “yeast fitness (ln)” value was -0.0235.

On to G6A C46U C66U A69G A70U, for which the “yeast fitness (ln)” value is -0.202.

For G6U A43C C46U C66U A69G A70U, the “yeast fitness (ln)” value is -0.347.

Turning to G6U A43C C46U C66U A69G A70G, the “yeast fitness (ln)” value is -0.313.

For the variant G6A C27U C46U C66U A69G C71U, the “yeast fitness (ln)” value was -0.446.

Take G6U A43C C66U C71U: the “yeast fitness (ln)” value was -0.422.

Regarding G6U A43C C46U C66A A69G A70U C71U, the “yeast fitness (ln)” value was -0.314.

For G6A C46U A70U C71U, the “yeast fitness (ln)” value is -0.15.

Turning to G6U A43C C46U C66U A70U, the “yeast fitness (ln)” value is -0.234.

With G6U A43C C46U C66U A70G, the “yeast fitness (ln)” value is -0.205.

Consider G6A C27U C66A A69G A70U C71U, for which the “yeast fitness (ln)” value is -0.0879.

Take G6U A43C C46U C66U A69G A70G C71U: the “yeast fitness (ln)” value was -0.325.

Consider G6U A43C C46U C66U A69G A70U C71U, for which the “yeast fitness (ln)” value was -0.42.

As for G6U A43C C46U A69G C71U, the “yeast fitness (ln)” value is -0.234.

Regarding G6U A43C C46U A69G A70G C71U, the “yeast fitness (ln)” value was -0.308.

G6A C27U A43C C66U A70G C71U: the “yeast fitness (ln)” value was -0.302.

As to G6A C46U C66A A70G, the “yeast fitness (ln)” value is -0.117.

Consider G6A C46U C66A A70U, for which the “yeast fitness (ln)” value was -0.0387.

G6A C27U A43C C66U A69G A70G C71U: the “yeast fitness (ln)” value is -0.371.

Turning to G6U A43C C46U C66A A69G C71U, the “yeast fitness (ln)” value was -0.548.

As for G6U A43C C66A A69G A70U, the “yeast fitness (ln)” value was -0.215.

Regarding G6U A43C C66A A69G A70G, the “yeast fitness (ln)” value was -0.373.

Regarding G6A A43C C66U A70G C71U, the “yeast fitness (ln)” value was -0.26.

With G6A C27U C46U C66U A70U C71U, the “yeast fitness (ln)” value was -0.237.

For G6U A43C C66U A70U, the “yeast fitness (ln)” value is -0.301.

As for G6U A43C C66U A70G, the “yeast fitness (ln)” value was -0.273.

For G6A C46U A69G A70U C71U, the “yeast fitness (ln)” value was -0.218.

With G6A C27U C46U, the “yeast fitness (ln)” value is -0.149.

In the case of G6U C27U A43C C46U C66A A70U, the “yeast fitness (ln)” value was -0.382.

For G6U C27U A43C C46U C66A A70G, the “yeast fitness (ln)” value is -0.123.

For G6A C46U C66U, the “yeast fitness (ln)” value stood at 0.00319.

Regarding G6A C46U C66A, the “yeast fitness (ln)” value is -0.0719.

Regarding G6U A43C C66U A69G A70G, the “yeast fitness (ln)” value is -0.333.

For G6U A43C C66U A69G A70U, the “yeast fitness (ln)” value was -0.356.

As for G6A C27U A43C C46U C66A A69G A70G C71U, the “yeast fitness (ln)” value was -0.292.

As for G6U A43C C46U C66A A70U, the “yeast fitness (ln)” value is -0.113.

Take G6U A43C C46U C66A A70G: the “yeast fitness (ln)” value is -0.0224.

For the variant G6A C27U A43C C46U C66U A69G A70U, the “yeast fitness (ln)” value is -0.306.

Regarding G6A C27U A43C C46U C66U A69G A70G, the “yeast fitness (ln)” value is -0.369.

With G6U A43C C66U A69G A70G C71U, the “yeast fitness (ln)” value was -0.442.

G6A C27U C66A A70G C71U: the “yeast fitness (ln)” value was -0.364.

Regarding G6U C27U A43C C46U C66U, the “yeast fitness (ln)” value was -0.271.

Regarding G6U C27U A43C C46U C66A, the “yeast fitness (ln)” value is -0.0176.

Regarding G6U A43C C66A A69G A70U C71U, the “yeast fitness (ln)” value is -0.39.

For G6A C66U A69G A70G C71U, the “yeast fitness (ln)” value was -0.41.

On to G6A C27U C66U C71U, for which the “yeast fitness (ln)” value was -0.171.

Regarding G6U C27U A43C C46U C66A A69G, the “yeast fitness (ln)” value was -0.0652.

For G6A C46U C66A A70U C71U, the “yeast fitness (ln)” value was -0.211.

On to G6A C27U A43C C46U A70G C71U, for which the “yeast fitness (ln)” value was -0.25.

Regarding G6A A69G A70U C71U, the “yeast fitness (ln)” value is -0.315.

Consider G6U A43C A69G A70U C71U, for which the “yeast fitness (ln)” value was -0.447.

For the variant G6A C27U A43C A69G A70G C71U, the “yeast fitness (ln)” value was -0.371.

G6A C46U C66U A69G C71U: the “yeast fitness (ln)” value is -0.0544.

For G6A C27U C46U C66A C71U, the “yeast fitness (ln)” value is -0.148.

With G6A C46U A69G C71U, the “yeast fitness (ln)” value is -0.109.

In the case of G6U C27U A43C A69G A70U C71U, the “yeast fitness (ln)” value was -0.462.

Take G6A C27U C66A A70G: the “yeast fitness (ln)” value was -0.136.

For the variant G6A C27U C66A A70U, the “yeast fitness (ln)” value was -0.107.

G6A C27U C66A C71U: the “yeast fitness (ln)” value is -0.168.

Regarding G6A C27U A43C C46U C66A A70G, the “yeast fitness (ln)” value is -0.191.

In the case of G6A C27U A43C C46U C66A A70U, the “yeast fitness (ln)” value is -0.193.

With G6A C27U A43C C46U C66U A69G, the “yeast fitness (ln)” value is -0.188.

For the variant G6A C27U C46U A70G C71U, the “yeast fitness (ln)” value was -0.206.

Take G6U C27U A43C C46U C66U A69G A70G C71U: the “yeast fitness (ln)” value is -0.444.

Consider G6U C27U A43C C46U, for which the “yeast fitness (ln)” value is -0.155.

Regarding G6A C46U C66U A69G, the “yeast fitness (ln)” value is -0.0205.

Turning to G6A C27U A43C C46U A70U C71U, the “yeast fitness (ln)” value is -0.239.

In the case of G6U A69G A70G C71U, the “yeast fitness (ln)” value was -0.282.

As to G6A C27U C46U C66U A69G A70G C71U, the “yeast fitness (ln)” value was -0.215.

For G6A C27U A43C, the “yeast fitness (ln)” value was -0.131.
